# Tested on: Escherichia coli
# Assay: Inhibition of Escherichia coli dihydroneopterin aldolase assessed as [14C]glycolaldehyde formation using [14C]neopterin substrate at 50 ug/ml by scintillation counting
# Outline: (§1)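 Enzyme from E. coli B grown in corn steep liquor medium with methionine and glutamic acid, homogenized, cleared of debris and heat-treated. Substrate is 14C-neopterin with unlabeled neopterin, reduced by dithionite to dihydroneopterin in ammonium acetate pH 9.6 with EDTA and mercaptoethanol. Test pteridines are dithionite-reduced. Incubation runs 30 min at 37 °C in the dark and is stopped with Norit A in 2 N acetic acid. The supernatant is scintillation counted.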
row,inhibition [%],Compound
1,75,Nc1nc2c(c(=O)[nH]1)N=C(C=O)CN2

# Tested on: Escherichia coli
# Assay: Inhibition of Escherichia coli dihydroneopterin aldolase assessed as [14C]glycolaldehyde formation using [14C]neopterin substrate by scintillation counting
# Outline: as §1
row,ID50 [µg/mL],Compound
1,1,CC1(C)Nc2nc(N)nc(O)c2N=C1CO
2,> 50,CCOC(OCC)C1=Nc2c(O)nc(N)nc2NC1
3,> 50,Nc1nc(O)c2c(n1)NCC(CCCc1ccccc1)=N2
4,> 50,Nc1nc(O)c2c(n1)NCC=N2
5,> 50,Nc1nc(O)c2c(n1)NCC(/C=N/O)=N2
6,> 50,Nc1nc(O)c2c(n1)NCC(C(=O)O)=N2
7,> 50,Nc1nc(O)c2c(n1)NC(CO)C=N2 (stereo unspecified)
8,5,NC(=O)C1=Nc2c(O)nc(N)nc2NC1
9,> 50,Nc1nc(O)c2c(n1)NC(O)C(C(=O)O)=N2 (stereo unspecified)
10,> 50,CCCCCCCCC1=Nc2c(O)nc(N)nc2NC1
11,> 50,CC1=Nc2c(O)nc(N)nc2NC1
12,> 50,Nc1nc(N)c2c(n1)NCC(CO)=N2
13,> 50,CC(C)C1=Nc2c(N)nc(N)nc2NC1C(C)C (stereo unspecified)
14,> 50,OCC1=Nc2c(O)nc(S)nc2NC1
15,30,Nc1nc2c(c(=O)[nH]1)N=C(CO)CN2

# Source: ChEMBL document CHEMBL3272232, “Inhibitors of folate biosynthesis. 1. Inhibition of dihydroneopterin aldolase by pteridine derivatives” (J Med Chem, 1977)
